# Screening data from PubChem.
# Shown are actives, neighbours in structure and some others; about 2.7% of the full set was active somewhere.
# RAM network inh – inhibitors of the yeast RAM network | 190,000 compounds, 1.8% hits | inhibition, % at 50 µM | AID 868 | S. cerevisiae dse1pr::URA3 reporter, 5-FOA growth OD615, 2 d; analog-sensitive cbk1-as2 kinase mutant strain;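 active = inhibition above a set limit, 3 SD over mean compound inhibition, cut at about 8.4% in these data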;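 note: 0% = DMSO-only wells with no growth and 100% = 10 µM 1-NA-PP1 full growth; inhibition rescues growth on 5-FOA so higher OD means more RAM inhibition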
# sdo1 growth – restores growth of sdo1-depleted yeast; S. cerevisiae sdo1-depleted JHY4D growth rescue, OD600 30 h; hits give high values; pdr5 snq2 efflux-pump mutant strain; z-score at 10 µM; AID 817; 140,000 compounds, 0.21% hits;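 active = z-score above 3 at both the 24 hr and the 30 hr optical density reads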;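 note: z-score against mean and SD of all compound wells on the same plate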
# BB579 growth dn – yeast BB579 growth reduction in restrictive medium; S. cerevisiae BB579 growth, OD615, 48 h; inhibition, % at 10 µM; 140,000 compounds, 0.51% hits; AID 804;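 active = inhibition above a set limit, 3 SD over the mean compound inhibition, cut at about 44% in these data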
#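 Material: Saccharomyces cerevisiae DeaD strain BB579, replicative lifespan model yeast; buffer or medium: CSMM-D restrictive synthetic medium containing dextrose (glucose); compound: 10 µM single dose, DMSO 0.25%; timing: 48 h compound exposure at 30 °C after 4 h preincubation; signal: turbidity as optical density at 615 nm; benchmarks: positive control amphotericin B 10 µg/mL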
# Yeast lifespan up – yeast lifespan extension; inhibition of the nicotinamide effect, % at 10 µM; 130,000 compounds, 0.68% hits; AID 775; S. cerevisiae growth with nicotinamide, OD615; deaD strain in restrictive glucose medium;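 active = inhibition above a set limit, placed 3 SD over the median of all compounds, cut at about 26% in these data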;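 note: 0% = nicotinamide-treated wells and 100% = cells grown without nicotinamide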
#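 Test system – modified budding yeast, DeaD strain · Compound – single dose 10 µM compound, 0.25% DMSO · Times – culture preincubation 4 h, compound exposure 48 h, both 30 °C · Detection – optical density (absorbance) at 615 nm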
# The depositor's hits bear a star; · = not tested or not shown.
SMILES,RAM network inh,sdo1 growth,BB579 growth dn,Yeast lifespan up
COc1ccc(C(=O)NNC(=O)c2cc3cccc(OC)c3oc2=O)cc1,3,·,·,·
Cc1cc(C)nc(/N=C(\N)N2CCc3ccccc32)n1,0,·,·,·
O=C(CCC(=O)OC(C(=O)c1ccccc1)c1ccccc1)Nc1ccccc1 (stereo not drawn),8,0.49,-35,-29
CCOc1ccc(-c2nn(-c3ccccc3)cc2/C=C2\SC(=S)N(C3CCS(=O)(=O)C3)C2=O)cc1 (stereo not drawn),9.3*,0.91,-55,0
O=C(COC(=O)c1cccc(Cl)c1)Nc1cc(Cl)ccc1Oc1ccccc1,10*,1.1,-50,13
CN(C)/C=C/C(=O)c1ccc(N2CCN(c3ncc(C(F)(F)F)cc3Cl)CC2)cc1,7,0.52,18,9
C=C(c1ccc(OC)cc1)c1ccc(OC)cc1,3,-0.37,-45,-8
N#Cc1nc(-c2ccccc2F)oc1NCCN1CCOCC1,3,0.87,-45,-3
COc1cccc(OC)c1C(=O)NC(=S)Nc1cccc(NC(=O)c2ccco2)c1,5,·,·,·
Cc1ccc(N(CC(N)=O)C2SC(=O)N(Cc3ccccc3)C2=O)cc1 (stereo not drawn),9.4*,2.5,-23,-5
CCOC(=O)c1ccc(NC(=O)CCc2nc(-c3ccccc3)no2)cc1,9.5*,-1.7,-36,-7
Cc1ccc(S(=O)(=O)N2CCOCC2)cc1NC(=O)COc1ncnc2ccccc12,2,-0.17,-17,4
CSc1ccc(/C=C(\C#N)C(=O)NC2CCCCC2C)cc1 (stereo not drawn),8,-1.8,-60,9
CN=c1scc(C)n1/N=C/c1cc(Br)c(O)c(Br)c1,10*,·,·,·
CC[n+]1c(/C=C2/C=C(C)CC(C)(C)C2)sc2ccc(OC)cc21,3,-0.27,-9,8
Cc1cc(Oc2ccc(C)c(Cl)c2)nc(SCC(=O)c2ccccc2)n1,9.1*,-1.5,-32,5
COc1ccc(NC(=O)COC(=O)c2cc(SC)ccc2Cl)c(OC)c1,6,0.24,-2,-2
COc1ccc(S(=O)(=O)N2CCOCC2)cc1NC(=O)CCc1c[nH]c2ccccc12,3,·,·,·
Cc1nn(-c2ccccc2)c2sc(-c3n[nH]c(=S)o3)cc12,0,0.01,72*,-23
CC(C)OC(=O)CC(=O)CSc1nc2c(c(-c3cccs3)c1C#N)CCC2,10*,-1.1,-29,7
COc1ccc2c(c1OC)C(=O)OC2Nn1cncn1 (stereo not drawn),1,0.12,-56,51*
CCC(CO)NC1=C([N+](=O)[O-])C(=O)CC(C)(C)C1 (stereo not drawn),1,0.8,-10,8
Cc1ccccc1OCC(=O)N(Cc1nc(-c2ccccc2)no1)C(C)C,6,-0.53,-39,-9
COc1ccc(OC)c(NC(=O)CSc2nnc(C)n2Cc2ccccc2)c1,9.2*,0.54,-13,-8
O=C(NCCCc1ccccc1)c1cccc([N+](=O)[O-])c1,1,-0.15,-42,-2
SMILES,RAM network inh,sdo1 growth,BB579 growth dn,Yeast lifespan up
CC(=O)Cc1nsc(NC(=O)c2c(-c3ccccc3Cl)noc2C)n1,2,-0.78,-33,-18
O=C(c1ccc(F)cc1F)N(Cc1ccccn1)Cc1ccco1,0,-1.4,-8,1
COc1ccc(N(CC(=O)N/N=C/c2ccc3c(c2)OCO3)S(=O)(=O)c2ccccc2)cc1,9.2*,·,·,·
CCOc1ccc(-c2nnn(CC(=O)NCc3ccc(OC)cc3)n2)cc1OCC,1,0.07,-50,-8
CCOn1c(=O)c(-c2ccc(Cl)cc2)[n+]([O-])c2ccccc21,0,-1.1,-22,-6
c1ccc2c(c1)oc1c(N3CCOCC3)ncnc12,0,-0.54,56*,-14
Cc1cc(C)nc(NS(=O)(=O)c2ccc(NC(=O)CN3C(=O)S/C(=C\c4ccccc4)C3=O)cc2)n1,9.9*,0.03,-18,0
O=C(Cc1ccc(S(=O)(=O)N2CCOCC2)s1)Nc1ccc2c(c1)CCC2,9.4*,0.34,-50,-4
O=[N+]([O-])c1cc(S(=O)(=O)N2CCCCCC2)ccc1F,2,-0.84,-7,66*
CCN1CCN(c2ccc(S(=O)(=O)N(CC)CC)cc2[N+](=O)[O-])CC1,3,0.45,-55,10
CCOC(=O)CCSCC(=O)N1N=C(c2cccs2)CC1c1ccc(C)cc1 (stereo not drawn),9.3*,-0.42,-33,10
CCOC(=O)CSC1=C(C#N)C(c2ccc(F)cc2)C(C(C)=O)=C(C)N1 (stereo not drawn),3,-0.72,-28,1
Cc1cc(C)cc(CC2CC(=O)N(c3ccc(Cl)cn3)C2=O)c1 (stereo not drawn),0,-0.8,-25,43*
O=C(Cc1ccc(Cl)cc1)N/N=C1\CCCc2ccccc21,-1,-0.34,-30,-19
Cc1cc([N+](=O)[O-])nn1CCCC(=O)Nc1ccc(Cl)cc1Cl,3,·,·,·
O=C(NCc1ccccc1)c1cccc(COc2ccc(Cl)cc2)c1,4,-0.65,7,-12
Cc1ccc(C)c(Nc2nc3c(S(=O)(=O)c4ccccc4)nnn3c3ccccc23)c1,8.4*,2.2,-38,2
COc1ccc(-c2nc(CSCC(=O)N3CCN(c4cccc(C)c4)C(C)C3)c(C)o2)cc1OC (stereo not drawn),2,-0.56,-77,-7
CN(O)/C=c1/ccc2c(n1)C(=O)C=CC=2,1,0.06,97*,-11
COc1ccc(-c2cc(C(F)(F)F)nc(N3CCN(C)CC3)n2)cc1,1,-1.3,-47,-15
CC(C)Cc1cc(C(=O)Nc2sc3c(c2C#N)CCCC3)no1,9.9*,-0.2,-34,-3
Nn1c(=O)c2ccccc2n2c(SCc3ccc(C(F)(F)F)cc3)nnc12,8.6*,-0.64,-13,-11
COC(=O)c1sc(-c2ccccc2)cc1NC(=O)c1cc(OC)cc(OC)c1,8.8*,0.72,-42,10
CCCCC1CCC(/C(N)=N/O)CC1 (stereo not drawn),0,-1.1,-24,-11
COc1ccc(NC(=O)C2CCN(S(=O)(=O)c3ccc(Br)s3)CC2)cc1OC,10*,-0.9,-44,17
SMILES,RAM network inh,sdo1 growth,BB579 growth dn,Yeast lifespan up
O=C(NCc1ccco1)c1cc(C(=O)C2CCCCC2)c[nH]1,3,0.09,-56,96*
COc1ccc(/C=C(\C#N)C(=O)N2CCOCC2)cc1Br,2,0.22,-14,48*
O=C(Nc1cc(C(F)(F)F)ccc1N1CCCCC1)c1ccc(Br)o1,11*,0.97,1,-17
Cc1ccc(NC(=O)C(=O)NC2CCCCC2)cc1,4,0.01,-63,-10
CCCCC(CC)Cn1c(N)c(C#N)c2nc3ccccc3nc21 (stereo not drawn),2,-1.4,-3,0
CC1CCCC(C)N1C(=O)Cn1c(SCC(=O)NCc2ccc3c(c2)OCO3)nc2ccccc21 (stereo not drawn),8.9*,-0.71,-59,-11
C/C(=N\NC(=O)c1ccccc1[N+](=O)[O-])c1c(O)cc(C)oc1=O,-1,-0.55,-9,33*
COC(=O)C(=O)/C=C(\O)c1ccc(C)cc1,-2,-0.03,-20,73*
Clc1cccc(Cl)c1CSc1nnc(/C=C/c2ccccc2)o1,11*,0.61,-59,1
CCn1c2ccccc2c2nc3cc(OC)c(OC)cc3nc21,9.3*,-0.89,-16,-27
Cc1cc(CNC(=O)COc2ccc(F)cc2Cl)cc(C)c1O,10*,·,·,·
Nc1nc(SCC(=O)c2cc(F)ccc2F)n[nH]1,3,·,·,·
